Shown are actives, neighbours in structure and some others; about 2.6% of the full set was active somewhere.
Apaf-1 inh – inhibitors of human Apaf-1 apoptosome, primary screen, biochemical, DEVD-Rh110 fluorescence, uHTS; reconstituted apoptosome caspase-3 activity; hit rate 0.71% among 330,000; inhibition, % at 20 µM; active = inhibition of at least 40% at 20 µM
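Medium: Hepes buffer, pH 7.5 / System: biochemical Apaf-1 apoptosome reconstitution / Measured by: Rh110 fluorescence, excitation 480 nm, emission 540 nm / Times: compound with Apaf-1, dATP, procaspase-3 30 min, then 50 min reaction, room temperature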
TDP2 absorb – human TDP2 enzyme inhibitors, primary screen, biochemical, epi absorbance, recombinant enzyme; T5PNP hydrolysis, p-nitrophenol absorbance 415 nm; inhibition, % at 12.8 µM; hit rate 0.34% among 370,000; AID 720702, 2013; Tyrosyl-DNA phosphodiesterase 2 (Homo sapiens), O95551;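 active = inhibition above the mean of all tested compounds plus 3 SD, set per campaign, cut at about 25% in these data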
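Assay system: Recombinant human TDP2 | Quantity: 120 nM TDP2 per well | Incubation: 2 h at 37 °C | Signal: Epi absorbance | Evaluation: Percent inhibition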
GSTO1 inh – inhibitors of recombinant GSTO1, primary screen, counter-screen for RBBP9 inhibitor project, biochemical, fluorescence polarization; hit rate 1.1% among 300,000; inhibition, % at 5.96 µM; Glutathione S-transferase omega-1 (Homo sapiens), P78417; activity-based probe fluorescence polarization; AID 1974, 2009;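 active = inhibition above the campaign mean inhibition plus 3 SD, cut at about 35% in these data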
Target sequence (P78417 whole entry, looked up): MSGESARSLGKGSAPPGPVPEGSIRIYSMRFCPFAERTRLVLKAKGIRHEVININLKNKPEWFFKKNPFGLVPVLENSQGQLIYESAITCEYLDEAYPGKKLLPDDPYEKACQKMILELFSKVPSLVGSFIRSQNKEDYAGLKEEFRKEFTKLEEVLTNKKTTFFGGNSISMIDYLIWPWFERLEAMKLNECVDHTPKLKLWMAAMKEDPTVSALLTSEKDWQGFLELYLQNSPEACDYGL
PRMT1 FP inh – PRMT1 methyltransferase inhibitors, primary screen, biochemical, fluorescence polarization. AID 652257, 2013. recombinant PRMT1, activity-based probe fluorescence polarization. Protein arginine N-methyltransferase 1 (Homo sapiens), Q99873. hit rate 1.3% among 370,000. inhibition, % at 2.79 µM;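 active = inhibition above about 21% made by adding two undisclosed values, limit read from the data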
Target sequence (Q99873 whole entry, looked up): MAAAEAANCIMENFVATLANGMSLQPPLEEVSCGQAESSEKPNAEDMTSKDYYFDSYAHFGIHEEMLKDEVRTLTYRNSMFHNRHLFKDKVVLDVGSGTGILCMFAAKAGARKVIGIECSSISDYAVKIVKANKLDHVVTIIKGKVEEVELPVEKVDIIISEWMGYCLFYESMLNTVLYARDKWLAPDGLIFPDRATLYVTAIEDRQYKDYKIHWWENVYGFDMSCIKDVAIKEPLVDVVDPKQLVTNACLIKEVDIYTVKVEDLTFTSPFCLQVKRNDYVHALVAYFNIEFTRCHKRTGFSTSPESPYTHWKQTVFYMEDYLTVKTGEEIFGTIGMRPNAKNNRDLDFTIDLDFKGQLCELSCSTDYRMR
PAD4 inh – human PAD4 inhibitors, primary screen, biochemical, fluorescence polarization, 1536-well format; hit rate 0.41% among 330,000; recombinant PAD4, RCA probe fluorescence polarization; inhibition, % at 6.36 µM; AID 485272, 2010;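 active = percent inhibition above a cutoff equal to the mean of all tested compounds plus 3 SD, cut at about 15% in these data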
GSTO1 confirm – GSTO1 inhibitor hit confirmation, counter-screen for RBBP9 inhibitor project, biochemical, fluorescence polarization, triplicate | inhibition, % at 5.96 µM | hit rate 54% among 2,400 | shares compounds with GSTO1 inh | recombinant GSTO1, probe fluorescence polarization;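 active = inhibition above the primary screen's cutoff, its mean inhibition plus 3 SD, cut at about 35% in these data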;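 also: loss of polarization as inhibitors block binding of rhodamine sulfonate ester activity probe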
PAD4 FP conf – human PAD4 inhibitors, confirmation, biochemical, fluorescence polarization; shares compounds with PAD4 inh; recombinant PAD4, RCA probe fluorescence polarization; inhibition, % at 6.36 µM; hit rate 28% among 1,200;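 active = mean inhibition across replicates above the hit cutoff set by the earlier primary screen, cut at about 15% in these data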;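 also: inhibitors block active-site labeling by the probe so polarization falls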
Apaf-1 inh conf2 – Apaf-1 inhibitors, single-dose retest, confirmation, biochemical, fluorescence, DEVD-Rh110, 20 µM | AID 504614, 2011 | hit rate 25% among 1,800 | inhibition, % at 20 µM | shares compounds with Apaf-1 inh | reconstituted apoptosome, caspase-3 DEVD-Rh110 fluorescence;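 active = mean inhibition of at least 40% at 20 µM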
Rh110 interf inh – Rh110 fluorescence interference by putative Apaf-1 inhibitors, confirmation, artefact control for Apaf-1 inhibitor project, biochemical, 20 µM | shares compounds with Apaf-1 inh | quenched caspase reaction | activation (fluorescence interference), % at 20 µM | 1,800 tested, under 10 active;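 active = signal rise of 40% or more at 20 µM, treated as a fluorescence artifact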
Apaf1 inh interf – fluorescence interference of Apaf-1 inhibitor hits, dose response, artefact control for Apaf-1 inhibitor project; AID 588538, 2011; shares compounds with Apaf-1 inh; fluorescence interference counterscreen, Apaf-1 assay format; 460 tested, under 10 active; IC50, µM; call rule not given here
TDP2 inh conf – human TDP2 enzyme inhibitors, retest, confirmation, biochemical, epi absorbance, recombinant enzyme | shares compounds with TDP2 absorb | absorbance read-out | inhibition, % at 12.8 µM | hit rate 22% among 1,100; in the data active = inhibition above about 25%
Large screens that a line does not name were inactive (follow-up assays come after a bar, where shown).

CCCCn1c(NS(=O)(=O)c2ccccc2)c(S(=O)(=O)c2ccc(C)cc2)c2nc3ccccc3nc21	TDP2 absorb 89, GSTO1 inh 92, PAD4 inh 66 (no result: Apaf-1 inh) | GSTO1 confirm 83 | PAD4 FP conf inactive | TDP2 inh conf 95
Cc1ccc(S(=O)(=O)c2c(N)n(CCCO)c3nc4ccccc4nc23)cc1	TDP2 absorb 54, GSTO1 inh 60 | GSTO1 confirm inactive | TDP2 inh conf inactive
CCOc1ccc(NC(=S)Nc2ccc3nsnc3c2)cc1	TDP2 absorb 72, GSTO1 inh 87, PAD4 inh 76 | GSTO1 confirm 81 | TDP2 inh conf 74
CC1(C)CNc2cc(N)ccc2S1	Apaf-1 inh 50, TDP2 absorb 38, GSTO1 inh 39 | GSTO1 confirm inactive | Apaf-1 inh conf2 70 | Rh110 interf inh inactive | Apaf1 inh interf inactive | TDP2 inh conf inactive
CN(C)c1ccc(C=Nc2ccc(N(C)C)cc2)cc1	TDP2 absorb 28, GSTO1 inh 78, PRMT1 FP inh 22, PAD4 inh 32 | GSTO1 confirm inactive | PAD4 FP conf inactive | TDP2 inh conf inactive
O=C1C(O)=C(O)C(=O)c2ccccc21	Apaf-1 inh 92, TDP2 absorb 57, GSTO1 inh 81 | GSTO1 confirm 68 | Apaf-1 inh conf2 67 | Rh110 interf inh inactive | Apaf1 inh interf inactive | TDP2 inh conf 72
O=C(CSc1nc(O)cc(=O)n1-c1ccccc1)Nc1ccc2c3c(cccc13)CC2	none
CC(=O)OCCCNc1cc(Sc2ccc(C)cc2)c2nonc2c1[N+](=O)[O-]	none
O=S(=O)(CC1NCc2cc(F)ccc21)NC1CCCC1 (stereo unspecified)	none (no result: Apaf-1 inh, GSTO1 inh, PAD4 inh)
CC(=O)c1ccc(NC2=C(N3CCOCC3)C(=O)c3ccccc3C2=O)cc1	Apaf-1 inh 80, TDP2 absorb 54, GSTO1 inh 39 | GSTO1 confirm inactive | Apaf-1 inh conf2 46 | Rh110 interf inh inactive | Apaf1 inh interf inactive | TDP2 inh conf 38
CC(C)CC1Nc2ccc(C(=O)NCCCN3CCOCC3)cc2NC1=O (stereo unspecified)	none
CC(C)C[C@@H](CO)N1Cc2nnn(Cc3ccccc3)c2-c2ccccc2S1(=O)=O	none (no result: Apaf-1 inh, GSTO1 inh, PAD4 inh)
COc1ccc(NC(=S)Nc2ccc3nsnc3c2)cc1	Apaf-1 inh 97, TDP2 absorb 76, GSTO1 inh 86, PAD4 inh 68 | GSTO1 confirm 80 | PAD4 FP conf inactive | Apaf-1 inh conf2 97 | Rh110 interf inh inactive | Apaf1 inh interf inactive | TDP2 inh conf 80
CCCC(=Nc1ccc(N)cc1)C1=C(O)C(C(=O)OC)C(C)(C)CC1=O (stereo unspecified)	Apaf-1 inh 67, TDP2 absorb 53, GSTO1 inh 88, PAD4 inh 67 | GSTO1 confirm inactive | PAD4 FP conf inactive | Apaf-1 inh conf2 inactive | Rh110 interf inh inactive | TDP2 inh conf inactive
CC(=O)OCC(C)n1[nH]c2ccccc2c1=O (stereo unspecified)	none (no result: Apaf-1 inh, GSTO1 inh, PAD4 inh)
COc1cccc(CNS(=O)(=O)c2cc(CN3C(=O)c4cccnc4C3=O)ccc2OC)c1	none
C=C(O[C@H]1[C@H](O)CC=C(C(=O)O)[C@@H]1O)C(=O)O	none (no result: Apaf-1 inh, GSTO1 inh, PAD4 inh)
Cc1ccc(Nc2nc(-c3sc(C)nc3C)cs2)cc1	none
CCCCn1c(NC(=O)c2ccc(Br)o2)c(S(=O)(=O)c2ccccc2)c2nc3ccccc3nc21	Apaf-1 inh 71, TDP2 absorb 67, GSTO1 inh 58 | GSTO1 confirm 67 | Apaf-1 inh conf2 inactive | Rh110 interf inh inactive | TDP2 inh conf inactive
S=C(Nc1ccc2nsnc2c1)N1CCCCCC1	Apaf-1 inh 93, TDP2 absorb 62, GSTO1 inh 77, PAD4 inh 50 | GSTO1 confirm 79 | PAD4 FP conf inactive | Apaf-1 inh conf2 inactive | Rh110 interf inh inactive | TDP2 inh conf 68
COc1ccc(S(=O)(=O)Nc2cc(SCC(=O)O)c(O)c3ccccc23)cc1	Apaf-1 inh 85, TDP2 absorb 43, GSTO1 inh 81, PRMT1 FP inh 52, PAD4 inh 35 | GSTO1 confirm 54 | PAD4 FP conf inactive | Apaf-1 inh conf2 41 | Rh110 interf inh inactive | Apaf1 inh interf inactive | TDP2 inh conf 50
Cc1c(NC(=O)Nc2cccc(C(F)(F)F)c2)c(=O)n(-c2ccccc2)n1C	none
CCOC(=O)[C@]12CCCC=C1N(Cc1cccc3ccccc13)C(=O)[C@H](CC(=O)NCc1cccs1)C2	none (no result: Apaf-1 inh, GSTO1 inh, PAD4 inh)
CC(C)N(C(=O)Nc1ccc2nsnc2c1)C(C)C	Apaf-1 inh 97, TDP2 absorb 88, GSTO1 inh 98, PRMT1 FP inh 25, PAD4 inh 78 | GSTO1 confirm 77 | PAD4 FP conf inactive | Apaf-1 inh conf2 96 | Rh110 interf inh inactive | Apaf1 inh interf inactive | TDP2 inh conf 61
Cc1c(C)c2ccc(OCC(=O)NCCN3CCOCC3)c(C)c2oc1=O	none
O=C1C=C(N2CCCCC2)c2ccccc2C1=O	Apaf-1 inh 98, TDP2 absorb 70, GSTO1 inh 91, PAD4 inh 65 | GSTO1 confirm 88 | PAD4 FP conf 61 | Apaf-1 inh conf2 100 | Rh110 interf inh inactive | Apaf1 inh interf inactive | TDP2 inh conf 85
O=C1/C(=C/C=C/c2ccco2)SC(=S)N1c1ccc(O)cc1	TDP2 absorb 26, GSTO1 inh 46, PRMT1 FP inh 25 | GSTO1 confirm inactive | TDP2 inh conf inactive
